Screening data (PubChem BioAssay)
GPR7 antag = GPR7 receptor antagonists, primary screen, cell-based, fluorescence, single concentration | GPR7-expressing cells, fluorescence antagonist assay | inhibition, % at 4.4 µM | 290,000 tested, 1.1% active | Neuropeptides B/W receptor type 1 (Homo sapiens), P48145 | AID 1861, 2009; in the data active = inhibition above about 16%, passing the limit was not always enough;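 also: cells stimulated with the agonist NPW; 0% = agonist with vehicle and 100% = vehicle without agonist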
OX1R antag-1 = antagonists of human orexin 1 receptor (OX1R). 330,000 tested, 1.8% active. inhibition, % at 6.6 µM. AID 485270, 2010. OX1R-expressing cells, FRET antagonist read-out; in the data active = inhibition mostly above about 38%, no sharp cut-off; inactive = mostly below about 40%;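 also: 0% = agonist challenge alone and 100% = reference antagonist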
Target sequence (O43613 whole entry, looked up): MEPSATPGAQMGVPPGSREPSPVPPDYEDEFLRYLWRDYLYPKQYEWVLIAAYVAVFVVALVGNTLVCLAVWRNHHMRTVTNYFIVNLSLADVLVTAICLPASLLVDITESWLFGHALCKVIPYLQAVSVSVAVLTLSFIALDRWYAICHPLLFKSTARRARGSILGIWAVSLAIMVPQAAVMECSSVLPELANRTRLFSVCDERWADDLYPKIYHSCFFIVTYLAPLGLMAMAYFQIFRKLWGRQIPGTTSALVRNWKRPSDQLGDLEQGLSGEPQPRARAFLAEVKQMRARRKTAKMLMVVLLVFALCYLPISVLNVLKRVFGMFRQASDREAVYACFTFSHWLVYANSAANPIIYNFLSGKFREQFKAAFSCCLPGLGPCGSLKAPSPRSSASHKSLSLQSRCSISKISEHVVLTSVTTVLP
OX1R antag-2 = OX1R (HCRTR1) antagonists, primary screen, fluorescence, CHO/OX1R cells, Fluo-8 calcium, orexin A. Fluo-8 calcium fluorescence. inhibition, % at 5 µM. AID 434989, 2010. Orexin/Hypocretin receptor type 1 (Homo sapiens), O43613. 330,000 tested, 0.43% active;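 active = inhibition above its plate's threshold, mean inhibition of all tested compounds on the plate plus 3 SD, cut at about 37% in these data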;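 also: 0% = orexin A challenge wells and 100% = SB-334867-A antagonist wells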
TAAR1 antag = human TAAR1 antagonists, primary screen, Fluo-8 calcium fluorescence, CHO RD-HGA16 cells | Trace amine-associated receptor 1 (Homo sapiens), Q96RJ0 | antagonist | inhibition, % at 3 µM | 360,000 tested, 1.5% active | AID 624466, 2012;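 active = inhibition above a per-plate cutoff, the mean inhibition of test compounds on that plate plus 3 SD, cut at about 49% in these data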;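 also: 0% = DMSO plus EC80 beta-PEA response and 100% = DMSO alone without agonist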
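Test system: CHO RD-HGA16 cells bearing hTAAR1 | Reagent: β-PEA, EC80 | Compound dosing: 3 µM, single point | Schedule: Dye loading 75 min at 37 °C, then 30 min room temperature | Signal: Calcium fluorescence with Fluo-8 | Evaluation: Percent inhibition of PEA-evoked calcium signal, max/basal emission ratio | Control set: DMSO-only wells and EC80 β-PEA-stimulated wells | Repeats: Singlicate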
CHO parental Ca = ATP-evoked calcium signal inhibitors, parental CHO, primary screen, counter-screen for OX1R antagonist project, cell-based, fluorescence, Fluo-8 calcium dye. parental CHO-K1, ATP-induced calcium, Fluo-8 fluorescence. 330,000 tested, 0.63% active. AID 463079, 2010. inhibition, % at 5.6 µM;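 active = inhibition above that plate's mean sample inhibition plus 3 SD, cut at about 26% in these data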;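 also: 0% = ATP-challenged DMSO wells and 100% = DMSO wells without ATP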
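test system = CHO parental line | reagent = ATP stimulus | measured by = intracellular calcium via Fluo-8 no-wash fluorescent dye | control set = ATP and no-ATP DMSO wells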
TAAR1 agonist = human TAAR1 agonists, primary screen, Fluo-8 calcium fluorescence, CHO RD-HGA16 cells; vehicle wells 0%, saturating PEA agonist 100%; activation, % at 3 µM; 360,000 tested, 0.99% active; AID 624467, 2012;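 active = activation above the mean activation of all test compounds in the run plus 3 SD, cut at about 38% in these data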
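Test system: RD-HGA16 (CHO) cells co-expressing Gα16 and hTAAR1; dosing: one-point dosing at 3 µM (nominal); timing: 17-24 h seeding, 75 min 37 °C dye, 30 min RT; signal: kinetic Fluo-8 calcium fluorescence; read-out basis: % activation relative to PEA EC100 response; controls: DMSO and PEA EC100; replicates: n 1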
An asterisk follows results filed as active; . = not tested or not shown. Only some compounds are listed: those with a hit (about 4.5% of all), similar ones and a draw of the others.

SMILES	GPR7 antag	OX1R antag-1	OX1R antag-2	TAAR1 antag	CHO parental Ca	TAAR1 agonist
O=C(CSc1nc2ccccc2s1)CSc1nc2ccccc2s1	3	45*	-23	15	-11	0
CC(C)NS(=O)(=O)c1ccc(Br)c(C(=O)OC(C)C(=O)NC2CCCCC2C)c1 (stereo not drawn)	.	32	-27	-4	-36	5
O=C(Nc1ccnn1C1CCN(C(=O)c2cccc(Cl)c2)CC1)C1CCOC1 (stereo not drawn)	-10	6	-10	-34	-1	2
CCC(=O)Nc1ccc(NC(=O)CSc2nnnn2-c2ccc3c(c2)OCCO3)cc1	-20	2	-4	-3	4	8
C#Cc1ccc([C@@H]2C=C(C(=O)NCc3ccccc3)O[C@H](OCc3ccc(CO)cc3)C2)cc1	-9	10	-6	51*	-3	9
N#CC1(NC(=O)CN2C(=O)c3ccc([N+](=O)[O-])cc3C2=O)CCCCC1	.	53*	-13	-2	-8	3
CCCCn1c(N)c(N(C(=O)CSc2nnc(C)n2-c2ccccc2)C2CCCC2)c(=O)[nH]c1=O	.	5	-15	-3	-15	7
COc1ccc(C2Nc3ccccc3C(=O)N2Cc2ccco2)cc1CN1C(=O)c2ccccc2C1=O (stereo not drawn)	10	22	-9	3	-4	0
CC(C)(C)S(=O)N1Cc2cc(=O)n(Cc3ccccc3)c(CCO)c2[C@H]1CCO (stereo partly drawn)	.	.	.	-6	.	3
COc1ccc(S(=O)(=O)N(CC(=O)O)c2ccccn2)cc1	-2	15	-6	-4	-6	6
COc1ccc(S(=O)(=O)N2CCOC2CNC(=O)C(=O)NCCc2ccc(S(N)(=O)=O)cc2)cc1 (stereo not drawn)	-4	5	-18	-7	72*	0
O=C(Nc1c(-c2ccccc2)[nH][nH]c1=O)c1ccco1	.	.	.	13	.	1
O=C(NC1CC1)c1cccc2c1C(=O)c1ccc(N3CCC(Cc4ccccc4)CC3)cc1S2(=O)=O	.	14	31	78*	14	46*
Cc1ccc(C)c(C(=O)COC(=O)c2n[nH]c3ccccc23)c1	.	36*	-14	41	-16	1
Cc1ccc2c(c1)sc(-c1ccc(N(C)C)cc1)[n+]2C	19	40*	10	14	42*	1
Nc1ncnc2c1ncn2[C@@H]1O[C@H](C(=O)N[C@@H](CCc2ccccc2)C(=O)N2CCN(C(=O)N3CCOCC3)CC2)[C@@H](O)[C@H]1O	.	.	.	-13	.	1
CN(C)CCCN1C(=O)c2cccc3c([N+](=O)[O-])ccc(c23)C1=O	15	68*	21	-3	18	2
Clc1ccc(CCNc2ncnc3c2nnn3Cc2ccccc2)cc1	9	6	-25	-32	-17	38*
Cc1cccc(-n2c3nc(=O)[nH]c(=O)c-3cc3c(C)nn(-c4ccccc4)c32)c1C	-3	10	-8	-2	4	0
CCc1ccc(-c2nc(CSCC(=O)N3CCN(c4ncccn4)CC3)c(C)o2)cc1	-17	42*	-14	45	14	2
Cc1ccccc1S(=O)(=O)Cc1ccc(C(=O)N2CC(C)CC(C)C2)o1 (stereo not drawn)	-7	13	-36	-15	-11	42*
CC(C)(C)c1ccc(OCCNC(=S)Nc2ccccc2)cc1	-12	28	-2	16	-13	6
CCNS(=O)(=O)c1ccc(NC(=S)NCc2ccco2)cc1	0	11	11	20	2	4
COc1ccc(OCCCC(=O)OC(C)C(=O)Nc2cccc(C(C)=O)c2)cc1 (stereo not drawn)	16	64*	-7	12	17	0
Cc1cccc(CS(=O)(=O)c2nnc([C@H](Cc3ccccc3)NC(=O)OC(C)(C)C)o2)c1	8	17	57*	.	67*	.
SMILES	GPR7 antag	OX1R antag-1	OX1R antag-2	TAAR1 antag	CHO parental Ca	TAAR1 agonist
CCCn1c(=N)c(C(=O)NCC2CCCO2)cc2c(=O)n3cccc(C)c3nc21 (stereo not drawn)	-3	56*	-7	9	-5	0
N#Cc1c2n(c(=S)n(-c3ccc(OC(F)F)cc3)c1=O)CCCCC2	17*	6	13	16	-4	20
O=C(Nc1ccc(C(F)(F)F)cc1)C1CCCN1S(=O)(=O)c1cccc2cccnc12 (stereo not drawn)	-12	36*	30	-3	-23	9
Cc1nc(SCc2nc3ccccc3[nH]2)c2oc3cc(Br)ccc3c2n1	.	48*	27	42	-11	10
CC(=O)NC(Cc1ccc(C)cc1)C(=O)NC1CCN(S(=O)(=O)c2ccccc2)CC1 (stereo not drawn)	-6	15	-23	-11	-3	-3
Cc1c(C(=O)O)c(=O)n(-c2ccccc2)n1-c1ccccc1	-2	15	4	-4	-13	2
COc1ccc(CN2C(=O)c3cccnc3C2=O)cc1S(=O)(=O)N(C)c1ccc(C)cc1	1	15	-12	38	-18	9
CC1=C(C)C(=O)N(CCC(=O)O)C1=O	1	18	-3	-9	-3	1
Cc1cc(C)cc(NC(=O)Cn2ncn3c(cc4ccccc43)c2=O)c1	7	5	8	12	18	39*
O=C(N/N=C/c1cc2c(c([N+](=O)[O-])c1)OCO2)c1ccncc1	-12	54*	-8	-11	-10	2
O=C1c2ccc([N+](=O)[O-])cc2C(=O)N1Cc1cccnc1	-16	77*	-18	-20	-2	6
CCOC(=O)C1(C)CCN1C(=O)c1cc(OC)ccc1Br (stereo not drawn)	.	.	.	-6	.	0
N#Cc1ccc(S(=O)(=O)N2CCC(C(=O)Nc3cccc(C(=O)NC4CC4)c3)CC2)cc1	.	0	-18	12	-18	2
COC(=O)c1ccc(NC(=O)CSc2nncn2-c2ccccn2)cc1	-15	10	-6	0	-12	-2
COc1cc(O)c(C(=O)CC(=O)c2ccncc2)c(OC)c1	.	.	.	-4	.	0
Cc1ccc2nc(COC(=O)c3cccnc3Cl)cc(=O)n2c1	.	.	.	1	.	3
O=C(CCCCC(=O)NN=Cc1ccccc1O)NN=Cc1ccccc1O	.	.	.	54*	.	44*
Cc1ccc(S(=O)(=O)N2CCOCC2)cc1C(=O)OCC(=O)c1c(N)n(C)c(=O)n(C)c1=O	.	-2	-6	-9	-7	6
O=C(c1ccc([N+](=O)[O-])cc1)N1CCN(C(=O)c2cccs2)CC1	-6	50*	-10	7	-5	4
Cc1csc(=O)n1CC(=O)OCC(=O)NNC(=O)c1ccccc1	-4	8	0	-17	7	1
COc1cccc(NC(=O)CN(C)C(=O)c2ccc(NC(=O)CC3SC(N4CCCC4)=NC3=O)cc2)c1 (stereo not drawn)	.	.	.	-8	.	5
